Among the data in ChEMBL document CHEMBL1153883, “Cytotoxic, antioxidant activities and structure activity relationship of some newly synthesized terpenoidal oxaliplatin analogs” (Eur J Med Chem, 2009) are LD50 and Activity values, retold here.

Data set [1] in a line: Acute toxicity in Albino rat. Conditions: in vivo. The class given is organism-based.
For data set [2], the system named is HT-29. Description: Cytotoxicity against human HT-29 cells at 50 ug/ml after 12 hrs by neutral red assay. The class given is functional. An outline of the steps:
(§1)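 HT-29 cells (Korean Cell Line Bank) were kept in DMEM with 10% FBS, penicillin and streptomycin at 37 °C under 5% CO2. Cells in 96-well plates were exposed to compounds for 12–48 h. The medium was replaced with fresh medium for neutral red uptake. Dye was extracted with 50% ethanol containing 50 mM sodium citrate (pH 4.2), and absorbance was read at 510 nm after 20 min.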

The subject of data set [3] is HT-29. Description: Cytotoxicity against human HT-29 cells at 50 ug/ml after 24 hrs by neutral red assay. The class given is functional. A digest of the protocol: as §1
Data set [4] has as its system HT-29. Description: Cytotoxicity against human HT-29 cells at 50 ug/ml after 48 hrs by neutral red assay. It is filed as functional. An outline of the steps:
as §1

The test system of data set [5] is HT-29. Description: Cytotoxicity against human HT-29 cells at 100 ug/ml after 12 hrs by neutral red assay. The class given is functional. A digest of the protocol: as §1
The subject of data set [6] is HT-29. Description: Cytotoxicity against human HT-29 cells at 100 ug/ml after 24 hrs by neutral red assay. It is filed as functional. An outline of the steps:
as §1

Data set [7] has as its system HT-29. Description: Cytotoxicity against human HT-29 cells at 100 ug/ml after 48 hrs by neutral red assay. It is filed as functional. A digest of the protocol:
as §1

Data set [8] deals with HT-29. Description: Cytotoxicity against human HT-29 cells at 150 ug/ml after 12 hrs by neutral red assay. It is filed as functional. An outline of the steps:
as §1

Data set [9] deals with HT-29. Put plainly: Cytotoxicity against human HT-29 cells at 150 ug/ml after 24 hrs by neutral red assay. The class given is functional. A digest of the protocol:
as §1

The nature of data set [10]: Antioxidant activity assessed as superoxide anion scavenging activity by NBT reduction method. The class given is functional. Also noted: concentration or dose not given beside the values. An outline of the steps: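 Superoxide was generated by […]xanthine oxidase. Sample in 100 mM phosphate buffer (pH ~7.0) with xanthine oxidase (1.65 × 10^-2 units/ml) and NBT at 25 °C. The reaction was started by adding xanthine and followed by NBT reduction absorbance. Scavenging % was calculated from the absorbance increase with sample versus without sample (control).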

Data set [11] can be described thus: Antioxidant activity assessed as superoxide anion scavenging activity by NBT reduction method relative to Vitamin C. The class given is functional. Details: concentration or dose not given beside the values.

Take `COC(=O)[C@]12CC[C@@H](C)[C@H](C)[C@H]1C1=CC[C@@H]3[C@@]4(C)C[C@@H](N)[C@H](N)C(C)(C)[C@@H]4CC[C@@]3(C)[C@]1(C)CC2`: the LD50 in data set [1] was found to be 836 mg/kg. Further, the Activity in the data set with HT-29 [2] came out at 44%; in the data set with HT-29 [3], 47%; in the data set on HT-29 [4], 50%; with HT-29 [5], 56%; in the data set with HT-29 [6], 60%; in the data set on HT-29 [7], 62%. Besides, the Activity with HT-29 [8] worked out at 70%; with HT-29 [9], 75%; in data set [10], 74.2%; in [11] it was 1.65%.

Turning to `C[C@H]1[C@H](C)CC[C@]2(C(=O)O)CC[C@]3(C)C(=CC[C@@H]4[C@@]5(C)C[C@@H](O)[C@H](O)C(C)(C)[C@@H]5CC[C@]43C)[C@H]12` [COROSOLIC ACID], the LD50 in [1] is 816 mg/kg.

For `COC(=O)[C@]12CC[C@@H](C)[C@H](C)[C@H]1C1=CC[C@@H]3[C@@]4(C)C[C@@H](O)[C@H](O)C(C)(C)[C@@H]4CC[C@@]3(C)[C@]1(C)CC2` [COROSOLIC ACID METHYL ESTER], the LD50 in [1] is 818 mg/kg. For the same compound, the Activity with HT-29 [2] was found to be 22%; in the data set on HT-29 [3], 29%; in the data set with HT-29 [4] it was 35%; in the data set with HT-29 [5] it was 40%; in the data set on HT-29 [6] it was 44%; with HT-29 [7], 50%. In addition, the Activity came to 53% in the data set on HT-29 [8], 58% in the data set on HT-29 [9], 68% in data set [10] and 1.51% in data set [11].

With `COC(=O)[C@@]1(C)CC[C@]2(C)CC[C@]3(C)C(=CC(=O)[C@@H]4[C@@]5(C)C[C@H](N=[N+]=[N-])[C@@H](N=[N+]=[N-])C(C)(C)[C@@H]5CC[C@]43C)[C@@H]2C1`, in data set [1], the LD50 came to 898 mg/kg. Also, the Activity worked out at 29% in the data set on HT-29 [2]; 31% with HT-29 [3]; 36% in the data set with HT-29 [4]; 42% in the data set with HT-29 [5]; 46% in the data set on HT-29 [6]; 52% in the data set with HT-29 [7]. Also, the Activity in the data set with HT-29 [8] was determined as 55%; in the data set on HT-29 [9] it was 60%; in data set [10], 68.1%; in [11], 1.51%.

In [1], `COC(=O)[C@]12CC[C@@H](C)[C@H](C)[C@H]1C1=CC[C@@H]3[C@@]4(C)C[C@@H](N=[N+]=[N-])[C@H](N=[N+]=[N-])C(C)(C)[C@@H]4CC[C@@]3(C)[C@]1(C)CC2` yielded an LD50 of 825 mg/kg. Besides, the Activity in the data set on HT-29 [2] is 33%; with HT-29 [3] it was 35%; with HT-29 [4], 40%; in the data set on HT-29 [5], 44%; in the data set with HT-29 [6] it was 48%; in the data set on HT-29 [7], 55%. Also, the Activity amounted to 61% in the data set on HT-29 [8], 66% in the data set on HT-29 [9], 69.1% in data set [10] and 1.54% in data set [11].

In turn, `COC(=O)[C@@]1(C)CC[C@]2(C)CC[C@]3(C)C(=CC(=O)[C@@H]4[C@@]5(C)C[C@H](O)[C@@H](O)C(C)(C)[C@@H]5CC[C@]43C)[C@@H]2C1` had an LD50 in data set [1] of 793 mg/kg. For the same compound, the Activity worked out at 19% in the data set with HT-29 [2]; 21% in the data set with HT-29 [3]; 33% in the data set with HT-29 [4]; 39% in the data set on HT-29 [5]; 41% with HT-29 [6]; 42% in the data set on HT-29 [7]. Besides, the Activity amounted to 40% in the data set with HT-29 [8], 52% in the data set with HT-29 [9], 65.1% in data set [10] and 1.45% in data set [11].

In [1], `CC1(C)[C@H](O)[C@@H](O)C[C@]2(C)[C@H]3C(=O)C=C4[C@@H]5C[C@@](C)(C(=O)O)CC[C@]5(C)CC[C@@]4(C)[C@]3(C)CC[C@@H]12` came in with an LD50 of 656 mg/kg.

For `COC(=O)[C@@]1(C)CC[C@]2(C)CC[C@]3(C)C(=CC(=O)[C@@H]4[C@@]5(C)C[C@H](N)[C@@H](N)C(C)(C)[C@@H]5CC[C@]43C)[C@@H]2C1`, in data set [1], the LD50 was found to be 893 mg/kg. Also, the Activity was found to be 40% in the data set with HT-29 [2]; 43% with HT-29 [3]; 45% in the data set on HT-29 [4]; 48% in the data set with HT-29 [5]; 50% in the data set on HT-29 [6]; 58% in the data set with HT-29 [7]. Moreover, the Activity in the data set with HT-29 [8] amounted to 65%; in the data set on HT-29 [9], 70%; in data set [10], 70.1%; in [11], 1.56%.

Take `O=C1O[C@H]([C@@H](O)CO)C(O)=C1O`: the Activity in data set [10] is 45%; in data set [11], 1%.
